# Compound activity as filed in PubChem.
# APJ antagonist = antagonists of human APJ apelin receptor; P35414; CHO-K1 APJ beta-arrestin complementation, luminescence; inhibition, % at 20 µM; 330,000 compounds, 0.32% hits; AID 2521;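 active = inhibition above about 40% at 20 µM, limit read from the data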;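 note: cells challenged with 10 nM apelin-13 agonist together with compound; plate controls were apelin-13 plus DMSO wells for no effect and DMSO wells lacking apelin-13 for full effect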
# APJ ag = agonists of human APJ apelin receptor; 330,000 compounds, 0.11% hits; activation, % at 20 µM; CHO-K1 APJ PathHunter beta-arrestin, luminescence; 0% DMSO wells, 100% apelin; AID 2520; P35414;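 active = activation more than six SD over the plate average, tested at 20 µM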;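 note: 0% = DMSO alone and 100% = apelin-13 at 10 nM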
#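 Assay system: CHO-K1 APJ beta-arrestin complementation cell line / Compound: single test compound dose, 20 µM final, 1% DMSO / Times: overnight seeding, 90 min compound at 25 °C, 1 h detection / Technique: beta-gal luminescence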
# EBI2 block = antagonists of human EBI2 receptor; EBI2 beta-arrestin recruitment, luminescence, 7a,25-OHC stimulated; inhibition, % at 5 µM; 360,000 compounds, 0.81% hits; P32249; in the data active = inhibition above about 38%;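 note: enzyme fragment complementation signal reports receptor beta-arrestin coupling in cells; 0% = agonist plus DMSO wells and 100% = wells without agonist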
# CXCR6 inh = blocks human CXCR6 beta-arrestin recruitment; CHO-K1 PathHunter CXCR6 beta-arrestin, luminescence; inhibition, % at 20 µM; 360,000 compounds, 0.36% hits; in the data active = inhibition above about 34%, passing the limit was not always enough;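 note: antagonist mode with CXCL16 agonist at 10 nM final; 0% = 10 nM CXCL16 with DMSO and 100% = unstimulated wells without agonist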
# Target sequence (O00574 whole entry, looked up): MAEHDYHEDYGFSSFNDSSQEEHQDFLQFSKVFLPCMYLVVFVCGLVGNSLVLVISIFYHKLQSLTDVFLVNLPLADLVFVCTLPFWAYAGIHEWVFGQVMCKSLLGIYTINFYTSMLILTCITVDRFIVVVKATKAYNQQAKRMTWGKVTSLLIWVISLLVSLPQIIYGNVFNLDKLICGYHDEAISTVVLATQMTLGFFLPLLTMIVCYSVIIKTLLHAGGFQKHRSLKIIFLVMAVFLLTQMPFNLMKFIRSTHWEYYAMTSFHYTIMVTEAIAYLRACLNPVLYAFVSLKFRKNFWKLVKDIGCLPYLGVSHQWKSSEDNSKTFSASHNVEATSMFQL
# CCR6 antag = antagonists of human CCR6 receptor. P51684. CHO-K1 CCR6 PathHunter beta-arrestin, luminescence, CCL20-stimulated. inhibition, % at 20 µM. 340,000 compounds, 0.49% hits. AID 493098;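 active = compounds whose inhibition of the agonist-driven luminescence signal at 20 µM reaches about 50%, limit read from the data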;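 note: cells stimulated with CCL20 at 14 nM final; plate controls were DMSO with CCL20 for no effect and DMSO without agonist for full effect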
# Target sequence (P51684 whole entry, looked up): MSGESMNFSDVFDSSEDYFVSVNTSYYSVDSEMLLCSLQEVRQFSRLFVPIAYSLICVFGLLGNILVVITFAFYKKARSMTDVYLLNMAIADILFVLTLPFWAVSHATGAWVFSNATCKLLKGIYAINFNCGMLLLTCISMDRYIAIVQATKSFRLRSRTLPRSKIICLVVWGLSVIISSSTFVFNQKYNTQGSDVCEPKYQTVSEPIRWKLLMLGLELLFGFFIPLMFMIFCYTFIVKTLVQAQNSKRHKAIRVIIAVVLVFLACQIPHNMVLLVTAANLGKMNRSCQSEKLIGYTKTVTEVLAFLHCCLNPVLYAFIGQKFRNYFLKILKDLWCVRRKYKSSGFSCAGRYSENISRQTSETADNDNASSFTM
# EBI2 conf = confirmation of human EBI2 receptor antagonists; shares compounds with EBI2 block; inhibition, % at 5 µM; 2,400 compounds, 29% hits; EBI2 beta-arrestin luminescence, 7a,25-OHC antagonism;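 active = inhibition of at least 50%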
# EBI2 ag = EBI2 agonism counter-screen; shares compounds with EBI2 block; EBI2-expressing cells, agonist mode, luminescence, 60 min; 0% vehicle, 100% 7α,25-dihydroxycholesterol control; activation, % at 5 µM; 2,400 tested, under 10 active; AID 652000;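 active = activation of at least 50%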
# bGal counter = beta-galactosidase inhibition counter-screen | shares compounds with EBI2 block | inhibition, % at 5 µM | 2,400 compounds, 1% hits | purified beta-galactosidase, luminescent Galacton Star, 15 min;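 active = replicate-average signal at least 3 plate SD below neutral wells, shown as high inhibition, flagging enzyme-inhibiting false positives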;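 note: 0% = DMSO wells with enzyme and 100% = wells lacking enzyme; higher means stronger loss of beta-gal luminescence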
# An asterisk follows results filed as active; · = no result given. Compounds with a hit are over-represented: about 1.5% of the library has one in this group of screens.
SMILES,APJ antagonist,APJ ag,EBI2 block,CXCR6 inh,CCR6 antag,EBI2 conf,EBI2 ag,bGal counter
CS(=O)(=O)N(CC(=O)NCCSc1ccc(Cl)cc1)c1ccc2c(c1)OCO2,6.7,-0.3,87.1*,-8.5,39.0,63.3*,-0.1,3.2
O=C(CCSc1ccc(Cl)cc1)NC12CC3CC(CC(C3)C1)C2,35.7,-1.8,54.4*,5.9,16.9,26.2,-0.5,-9.4
CCn1c(SCC(=O)N/N=C/c2ccc(C)o2)nnc1-c1ccccc1,-6.6,-0.6,51.1*,10.4,-3.8,25.5,2.6,2.9
Clc1cccc(Nc2nc(-c3cccnc3)cs2)c1,0.2,-0.2,48.3*,-1.0,-7.0,53.0*,-0.4,7.3
NC(CCc1ccccc1)c1csc(Nc2nncc3ccccc23)n1 (stereo not given),·,·,-10.1,3.9,·,·,·,·
O=C(Nc1ccc(Nc2ccccc2)cc1)c1ccc(Cl)cc1,2.2,0.1,4.2,-0.6,-0.3,·,·,·
COc1cc(/C=C2/SC(=S)N(Cc3ccccc3)C2=O)ccc1OCC(=O)O,-9.3,-0.8,2.9,-1.4,13.7,·,·,·
Cc1ccc(/C(CSc2nccn2-c2ncc(C(F)(F)F)cc2Cl)=N\O)cc1,17.4,-3.5,11.5,-4.5,-8.1,·,·,·
COc1ccc(NS(=O)(=O)c2cc([N+](=O)[O-])ccc2NN=Cc2ccccc2OCC(=O)O)cc1,36.2,-6.6,13.2,30.1,37.8,·,·,·
CCCOC(=O)c1c(NC(=O)/C=C/c2cnn(C)c2C)sc(C(=O)OCC)c1C,20.1,-4.6,15.6,6.0,15.5,·,·,·
CCOc1ccc(NC(=S)Nc2ccc(C)c([N+](=O)[O-])c2)cc1,5.7,-3.8,64.8*,0.0,-2.0,65.8*,1.4,8.4
CCOC(=O)CN1C(=O)S/C(=C/c2ccc(OC)c([N+](=O)[O-])c2)C1=O,9.5,1.0,2.0,8.7,15.0,·,·,·
Cc1ccc(Cn2cc(CN3CC(N4CCN(C5CCN(C)CC5)CC4)CS3(=O)=O)nn2)cc1 (stereo not given),·,·,-10.9,-2.7,·,·,·,·
COc1cc(/C=N/OCC(=O)NC23CC4CC(CC(C4)C2)C3)ccc1OCc1ccccc1,-11.9,-1.8,44.7*,11.4,34.5,27.4,0.0,9.3
Cc1nc(C(F)(F)F)ccc1C(=O)N1CCC1(C)C(=O)NS(=O)(=O)c1cccc(C#N)c1 (stereo not given),·,·,-11.5,-3.0,·,·,·,·
CN(C)S(=O)(=O)c1ccc(Cl)c(NC(=O)COC(=O)CNS(=O)(=O)c2c(F)cccc2F)c1,·,·,-6.5,-0.1,6.1,·,·,·
COc1ccc(Cn2c(=O)c3cccnc3n(Cc3ccc([N+](=O)[O-])cc3)c2=O)cc1,-10.1,-1.7,47.2*,12.9,23.9,9.6,1.4,-1.0
COc1ccc(NC(=O)N2CCC(C(=O)c3ccc(F)cc3)CC2)cc1,-0.3,8.8,53.1*,0.2,-0.3,36.0,-0.9,-8.9
NS(=O)(=O)c1cccc(Nc2nc3ccccc3nc2NS(=O)(=O)c2ccc(Cl)cc2)c1,-2.8,-4.8,62.6*,2.0,-4.0,52.9*,-0.8,6.5
O=C(CNC(=O)c1cc(-c2ccccc2)nn1-c1ccccc1)Nc1ccccc1Br,·,·,-0.2,-11.0,16.8,·,·,·
CCO[C@H]1OC(C(=O)N2CCN(Cc3ccc4c(c3)OCO4)CC2)=C[C@@H](c2ccc3c(c2)OCO3)[C@@H]1CCCO,-3.3,7.5,16.4,-1.4,15.4,·,·,·
Cc1ccc(/C=C/C(=O)N2CCN(c3cccc(C(F)(F)F)c3)CC2)cc1,-8.5,0.6,83.1*,1.4,9.2,76.1*,1.4,-2.7
COc1ccc(OC2CCN(C(=O)Nc3ccc(C)cc3)CC2)cc1,-21.9,-2.0,82.9*,-11.9,3.0,61.3*,1.9,3.0
COC(=O)c1ccc(OCC(O)CN2CCN(C(=O)c3ccco3)CC2)cc1 (stereo not given),-8.9,2.0,-3.4,-12.1,-0.7,·,·,·
COc1ccccc1N1CCN(S(=O)(=O)c2ccc3nc(-c4ccccc4)[nH]c3c2)CC1,-20.9,2.2,53.3*,-0.6,11.0,32.1,0.6,4.7
SMILES,APJ antagonist,APJ ag,EBI2 block,CXCR6 inh,CCR6 antag,EBI2 conf,EBI2 ag,bGal counter
CN(N=Cc1ccccc1O)c1ccc2ccccc2n1,·,·,28.4,6.1,·,·,·,·
COc1ccccc1CNc1cc(CSc2ccc(Cl)cc2)nc(C)n1,-11.1,-3.2,48.5*,14.0,-1.4,31.9,0.8,-1.4
CC1(C(=O)NS(=O)(=O)c2ccccc2Cl)CCN1C(=O)c1ccco1 (stereo not given),·,·,0.8,0.1,·,·,·,·
CN(C)/C=C1\C(=O)ON=C1c1ccccc1,-0.4,-5.6,-11.4,-12.4,2.8,·,·,·
CCOc1ccc(NC(=S)N2c3ccccc3CC2C)cc1 (stereo not given),-9.9,-0.1,65.5*,-17.4,-6.5,-5.4,0.5,5.2
CC(C)(C)c1cnnn1-c1ccc(C=O)cc1,7.1,-1.3,-7.0,-7.5,-12.4,·,·,·
NC1=NC[C@H](c2ccccc2)N1CCCCC1CCCCC1,-19.9,3.6,-1.4,-8.9,10.3,·,·,·
COc1ccc2cc(C(c3nnnn3C3CCCC3)N3CCCCCC3)c3nnnn3c2c1 (stereo not given),1.1,2.5,60.0*,10.3,18.3,34.3,0.0,-22.1
NC(=O)c1c(NC(=O)c2ccccc2F)sc2c1CCC2,·,·,-4.4,4.7,·,·,·,·
O=C(c1ccc(Cl)c(Cl)c1)N1CCN(Cc2ccc3c(c2)OCO3)CC1,4.2,-2.2,56.8*,-0.8,12.4,47.8,0.3,-20.2
CCc1cccc2c1NC(=O)C21N2CCCC2C(C(=O)c2ccc3ccccc3c2)C12C(=O)Nc1ccccc12 (stereo not given),-4.3,-4.1,55.5*,4.5,1.0,22.9,-0.1,9.4
Brc1cccc(Nc2nc(-c3cccnc3)cs2)c1,-23.5,-1.7,42.4*,-11.6,-7.5,45.0,1.8,1.6
Cc1nc2ccc(C(=O)N(C)Cc3ccco3)cn2c1N(C)C(=O)CCc1ccccc1,·,·,-3.2,1.4,·,·,·,·
CC1CCN(C(=O)COC(=O)c2cccc(S(=O)(=O)N3CCOCC3)c2)CC1,·,·,7.5,-11.7,·,·,·,·
COC(=O)c1ccncc1C(=O)Nc1ccc(Oc2ncc(C(F)(F)F)cc2Cl)cc1,9.4,0.4,-10.9,-2.7,-12.5,·,·,·
